Consider 1 molecule from ChEMBL document CHEMBL4014347, “Targeting Mycolic Acid Transport by Indole-2-carboxamides for the Treatment of Mycobacterium abscessus Infections” (J Med Chem, 2017).

Data set [1] concerns Mycobacteroides abscessus. Description: Antibacterial activity against CF patient derived Mycobacterium abscessus subsp. abscessus isolate 1298 smooth variant after 3 to 5 days by two fold serial dilution method. It is filed as functional. An outline of the steps:
(§1)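 Broth microdilution in cation-adjusted Mueller−Hinton broth per CLSI; inoculum 5 × 10^6 CFU/mL of exponential-phase bacteria; two-fold serial dilutions, solvent-only wells as control; 30 °C for 3−5 days; MIC read visually and confirmed by absorbance at 560 nm; triplicate on three independent occasions.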

Data set [2] has as its system Mycobacteroides abscessus. Description: Antibacterial activity against CF patient derived Mycobacterium abscessus subsp. massiliense isolate 185 smooth variant after 3 to 5 days by two fold serial dilution method. It is filed as functional. Put shortly:
as §1

Data set [3] concerns Mycobacteroides abscessus. Kind of data set: Antibacterial activity against CF patient derived Mycobacterium abscessus subsp. massiliense isolate 120 smooth variant after 3 to 5 days by two fold serial dilution method. It is filed as functional. An outline of the steps: as §1
Data set [4] can be described thus: Antibacterial activity against non CF patient derived Mycobacterium abscessus subsp. bolletii isolate 19 rough variant after 3 to 5 days by two fold serial dilution method. The format is functional. The settings on record: Mycobacteroides abscessus. An outline of the steps:
as §1

Data set [5] in a line: Antibacterial activity against non CF patient derived Mycobacterium abscessus subsp. bolletii isolate 17 smooth variant after 3 to 5 days by two fold serial dilution method. The format is functional. The settings on record: Mycobacteroides abscessus. An outline of the steps: as §1
Data set [6] is described as follows: Antibacterial activity against CF patient derived Mycobacterium abscessus subsp. bolletii isolate 97 smooth variant after 3 to 5 days by two fold serial dilution method. The settings on record: Mycobacteroides abscessus. The format is functional. An outline of the steps: as §1
In data set [7] the test system is Mycobacteroides abscessus. Kind of data set: Antibacterial activity against Mycobacterium abscessus CIP104536 smooth variant harboring pMV261 MAB_4508 wild type at 0.5 to 1 ug/ml after 3 days. The format is functional. An outline of the steps: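 M. abscessus overexpressing wild-type or A309P MAB_4508 from pMV261 plated on 7H10 agar with 10% OADC containing drug; plates incubated at 30 °C for 3 days before growth inspection.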

Data set [8] has as its system Mycobacteroides abscessus. Kind of data set: Inhibition of MmpL3 A309P mutant in Mycobacterium abscessus CIP104536 smooth variant harboring pMV261 MAB_4508_A309P mutant assessed as reduction in trehalose monomycolate transport at 6.2 ug/ml preincubated for 1 hr followed by [14C]acetic acid addition measured after 2 hrs by TLC based autoradiography analysis. Put shortly: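 Exponential cultures in 7H9 with OADC exposed to increasing drug concentrations for 1 h at 37 °C with agitation, then labelled with 1 μCi/mL [14C]acetate (56 mCi/mmol) for 2 h; apolar lipids (TMM, TDM) run on TLC in chloroform/methanol/water 40:8:1; MAME and arabinogalactan-bound mycolates in petroleum ether/acetone 95:5; autoradiography.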

In data set [9] the target is T1, Cytochrome P450 1A2 (Homo sapiens, UniProt P05177).
T1 sequence (P05177 whole entry): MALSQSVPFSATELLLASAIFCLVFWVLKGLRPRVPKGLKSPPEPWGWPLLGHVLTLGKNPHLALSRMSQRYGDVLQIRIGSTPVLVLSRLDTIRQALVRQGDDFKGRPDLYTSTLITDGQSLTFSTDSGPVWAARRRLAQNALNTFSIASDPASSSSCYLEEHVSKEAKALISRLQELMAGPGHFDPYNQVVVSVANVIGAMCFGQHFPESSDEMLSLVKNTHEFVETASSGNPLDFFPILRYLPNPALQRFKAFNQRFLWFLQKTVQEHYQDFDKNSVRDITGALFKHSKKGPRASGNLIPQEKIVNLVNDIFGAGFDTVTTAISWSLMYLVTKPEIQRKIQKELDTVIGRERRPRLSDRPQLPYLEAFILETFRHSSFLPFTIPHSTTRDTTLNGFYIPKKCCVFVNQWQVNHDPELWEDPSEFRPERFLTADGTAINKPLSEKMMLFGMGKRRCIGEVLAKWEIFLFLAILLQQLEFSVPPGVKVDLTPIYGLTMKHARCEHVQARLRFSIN
Description: Inhibition of CYP1A2 in human liver microsomes preincubated for 5 mins followed by NADPH addition measured after 10 mins by LC-MS/MS analysis. It is filed as ADME. For orientation: Liver microsomes are a subcellular fraction often used to study metabolism.

The target in data set [10] is Cytochrome P450 3A4 (Homo sapiens, UniProt P08684). Description: Inhibition of CYP3A4 in human liver microsomes preincubated for 5 mins followed by NADPH addition measured after 5 mins by LC-MS/MS analysis. The format is ADME.
Data set [11] in a line: Permeability of the compound at 25 uM at pH 7.4 after 4 hrs by LC-MS based PAMPA. It is filed as physicochemical. Conditions: read-out: permeability. Put shortly:
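PAMPA: 25 μM compound in aqueous buffer at pH 7.4 or 5.0 (pH adjusted with NaOH) in donor plate, triplicate; acceptor membrane coated with GIT-0 lipid, acceptor sink buffer; 4 h at 25 ± 2 °C; donor and acceptor solutions analysed by LC-MS (UPLC).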
(In general: PAMPA measures passive passage across an artificial lipid membrane.)

Data set [12] concerns the target T2, Cytochrome P450 2C8 (Homo sapiens, UniProt P10632).
T2 sequence (P10632 whole entry): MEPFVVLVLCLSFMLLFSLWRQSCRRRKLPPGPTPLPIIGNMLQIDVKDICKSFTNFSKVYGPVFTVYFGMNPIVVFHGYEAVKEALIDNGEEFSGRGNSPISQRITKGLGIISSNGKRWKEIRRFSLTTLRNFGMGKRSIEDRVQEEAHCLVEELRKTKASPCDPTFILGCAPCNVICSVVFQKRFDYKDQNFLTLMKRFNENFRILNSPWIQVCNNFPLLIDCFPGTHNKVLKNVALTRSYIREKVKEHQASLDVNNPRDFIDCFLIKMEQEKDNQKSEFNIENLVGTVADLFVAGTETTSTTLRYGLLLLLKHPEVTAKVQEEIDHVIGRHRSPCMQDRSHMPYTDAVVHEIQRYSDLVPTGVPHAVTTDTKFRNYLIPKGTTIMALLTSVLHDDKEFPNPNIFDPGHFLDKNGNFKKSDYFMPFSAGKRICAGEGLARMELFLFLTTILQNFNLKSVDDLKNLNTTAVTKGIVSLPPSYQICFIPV
Description: Inhibition of CYP2C8 in human liver microsomes preincubated for 5 mins followed by NADPH addition measured after 10 mins by LC-MS/MS analysis. The format is ADME.

In data set [13] the target is Cytochrome P450 2C9 (Homo sapiens, UniProt P11712). Kind of data set: Inhibition of CYP2C9 in human liver microsomes preincubated for 5 mins followed by NADPH addition measured after 10 mins by LC-MS/MS analysis. The format is ADME.
The target of data set [14] is T3, CYP2C8 (Homo sapiens, UniProt P10632).
T3 sequence (P10632 whole entry): T2 sequence (P10632 whole entry)
Kind of data set: Inhibition of CYP2C8 in human liver microsomes preincubated for 5 mins followed by NADPH addition at 10 uM measured after 10 mins by LC-MS/MS analysis relative to control. The format is ADME.

In data set [15] the target is CYP2C19 (Homo sapiens, UniProt P33261). Description: Inhibition of CYP2C19 in human liver microsomes preincubated for 5 mins followed by NADPH addition at 10 uM measured after 40 mins by LC-MS/MS analysis relative to control. The format is ADME.
For data set [16], the system named is Salmonella typhimurium. Description: Mutagenicity in Salmonella typhimurium TA100 in presence of rat liver S9 fraction assessed as increase in revertant colonies at 0.24 to 500 ug/well after 72 hrs by Ames test relative to control. The format is toxicity. Conditions: salmonella enterica subsp. enterica serovar typhimurium, s9, 72 h. An outline of the steps:
(§2)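 Reverse mutation at histidine locus in S. typhimurium TA98 (frameshift) and TA100 (base-pair substitution), with and without S9; 0.24−500 μg/well; 37 ± 2 °C for 72 h, triplicates; DMSO vehicle; sodium azide, 2-nitrofluorene, 2-aminoanthracene positive controls; positive if revertants rise ≥2-fold over negative control dose-dependently.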
(In the Ames test, an excess of revertant colonies over the control signals mutagenicity.)

The subject of data set [17] is Salmonella typhimurium. Description: Mutagenicity in Salmonella typhimurium TA100 assessed as increase in revertant colonies at 0.24 to 500 ug/well after 72 hrs by Ames test relative to control. It is filed as toxicity. Conditions: salmonella enterica subsp. enterica serovar typhimurium. Put shortly:
as §2

In brackets after ≈: the same amount, converted by molar mass. Activity calls are given as the source filed them. No cut-off for these calls is given here.

The term MIC denotes the least concentration at which growth counts as inhibited. Low values mean greater potency, high ones weaker potency. By inhibition is commonly meant the relative decrease from the control value, in per cent. For orientation: IC50 means the concentration needed to halve the response being measured. Low readings indicate inhibition by little substance, high ones a need for much substance.

Chain of Cytochrome P450 2C9 (P11712 whole entry): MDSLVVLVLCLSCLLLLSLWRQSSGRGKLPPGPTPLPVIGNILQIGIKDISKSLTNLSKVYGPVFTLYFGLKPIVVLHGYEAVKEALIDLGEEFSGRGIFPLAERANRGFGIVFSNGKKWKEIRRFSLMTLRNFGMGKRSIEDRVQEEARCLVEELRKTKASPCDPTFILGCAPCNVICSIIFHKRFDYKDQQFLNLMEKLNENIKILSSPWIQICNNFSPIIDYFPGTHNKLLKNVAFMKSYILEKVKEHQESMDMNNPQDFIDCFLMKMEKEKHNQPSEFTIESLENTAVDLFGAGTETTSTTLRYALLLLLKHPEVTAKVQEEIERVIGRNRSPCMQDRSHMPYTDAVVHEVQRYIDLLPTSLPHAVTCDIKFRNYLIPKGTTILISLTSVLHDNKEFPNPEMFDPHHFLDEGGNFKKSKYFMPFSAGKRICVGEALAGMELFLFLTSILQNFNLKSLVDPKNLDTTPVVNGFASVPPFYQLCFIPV
Chain of CYP2C19 (P33261 whole entry): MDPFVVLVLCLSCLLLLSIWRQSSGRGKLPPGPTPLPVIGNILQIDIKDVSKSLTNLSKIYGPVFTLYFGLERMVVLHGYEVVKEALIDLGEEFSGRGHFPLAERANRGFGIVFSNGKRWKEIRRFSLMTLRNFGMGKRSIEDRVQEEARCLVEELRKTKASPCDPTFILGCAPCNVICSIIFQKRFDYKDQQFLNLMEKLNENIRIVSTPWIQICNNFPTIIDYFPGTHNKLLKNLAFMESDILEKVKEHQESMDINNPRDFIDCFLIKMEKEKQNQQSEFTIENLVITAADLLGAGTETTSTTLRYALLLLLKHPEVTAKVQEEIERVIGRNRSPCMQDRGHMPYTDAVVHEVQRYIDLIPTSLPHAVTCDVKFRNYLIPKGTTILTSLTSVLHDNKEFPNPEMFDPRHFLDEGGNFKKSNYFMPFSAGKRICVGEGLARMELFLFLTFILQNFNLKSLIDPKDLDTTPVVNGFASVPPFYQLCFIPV
Chain of Cytochrome P450 3A4 (P08684 whole entry): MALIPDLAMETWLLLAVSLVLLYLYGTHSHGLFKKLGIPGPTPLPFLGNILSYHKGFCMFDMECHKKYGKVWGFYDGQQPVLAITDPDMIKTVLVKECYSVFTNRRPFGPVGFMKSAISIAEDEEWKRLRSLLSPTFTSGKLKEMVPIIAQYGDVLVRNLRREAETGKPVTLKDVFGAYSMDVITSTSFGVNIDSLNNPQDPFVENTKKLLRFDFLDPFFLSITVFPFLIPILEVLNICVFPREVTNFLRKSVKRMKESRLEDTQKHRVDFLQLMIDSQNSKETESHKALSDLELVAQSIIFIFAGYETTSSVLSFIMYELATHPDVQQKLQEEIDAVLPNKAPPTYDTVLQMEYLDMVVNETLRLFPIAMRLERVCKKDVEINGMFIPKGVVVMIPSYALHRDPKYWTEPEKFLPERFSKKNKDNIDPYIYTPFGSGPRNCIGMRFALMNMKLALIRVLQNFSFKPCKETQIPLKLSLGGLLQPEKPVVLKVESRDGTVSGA

Turning to `O=C(NC1CCCCCC1)c1cc2c(Cl)cc(Cl)cc2[nH]1`, the MIC in [1], in [2], in [3], in data set [4], in data set [5] and in data set [6] was 0.125 µg/mL (≈ 0.384 µM) throughout. In data set [7], the result was Active. Also, in [8], the inhibition result was “Active”. Besides, the IC50 in data set [9], in [10], in [12] and in [13] was no more than 20 µM throughout. Moreover, in data set [11], the Papp at 4 h, 25 µM came to 0.2 ×10⁻⁶ cm/s. For the same molecule, the inhibition at 10 min, 10 µM in data set [14] amounted to 20%. Also, the inhibition at 40 min, 10 µM in data set [15] came to 4%. For the same molecule, the “fold change (FC)” value in data set [16] and in data set [17] was less than 2 in each case.
